Laboratory results published in ChEMBL document CHEMBL4425109, “Optimization of Cyclic Plasmin Inhibitors: From Benzamidines to Benzylamines” (J Med Chem, 2016).

Columns and labels:
[1] = target: T1, Plasminogen (Homo sapiens, UniProt P00747); assay: Inhibition of human plasmin using Mes-DSer(Bzl)-Phe-Arg-AMC as substrate by Dixon plot analysis
Target sequence in this assay (P00747 97-580 limits assumed): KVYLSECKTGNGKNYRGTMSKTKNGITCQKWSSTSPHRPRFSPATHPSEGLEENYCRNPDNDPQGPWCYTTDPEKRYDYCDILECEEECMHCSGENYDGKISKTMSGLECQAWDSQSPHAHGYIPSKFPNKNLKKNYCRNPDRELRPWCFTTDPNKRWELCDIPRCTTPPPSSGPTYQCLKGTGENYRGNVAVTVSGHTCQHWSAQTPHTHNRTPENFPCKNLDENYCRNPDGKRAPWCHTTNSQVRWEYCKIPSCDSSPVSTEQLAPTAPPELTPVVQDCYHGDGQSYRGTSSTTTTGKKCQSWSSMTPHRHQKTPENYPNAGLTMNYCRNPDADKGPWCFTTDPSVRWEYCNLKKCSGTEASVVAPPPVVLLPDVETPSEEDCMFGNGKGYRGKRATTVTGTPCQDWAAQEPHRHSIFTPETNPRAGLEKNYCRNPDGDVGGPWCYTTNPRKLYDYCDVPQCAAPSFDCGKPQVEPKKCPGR
Target sequence in this assay (P00747 581-810 limits assumed): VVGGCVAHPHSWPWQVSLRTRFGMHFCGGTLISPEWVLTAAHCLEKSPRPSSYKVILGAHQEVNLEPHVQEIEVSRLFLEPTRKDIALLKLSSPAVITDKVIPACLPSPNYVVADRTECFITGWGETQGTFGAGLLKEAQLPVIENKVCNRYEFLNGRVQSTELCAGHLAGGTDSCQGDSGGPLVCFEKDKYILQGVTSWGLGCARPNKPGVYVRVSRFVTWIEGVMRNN

[2] = target: Plasma kallikrein (Homo sapiens, UniProt P03952); assay: Inhibition of human plasma kallikrein using Mes-DArg-Pro-Arg-AMC as substrate by Dixon plot analysis
Sequence of Plasma kallikrein (P03952 20-390 limits assumed): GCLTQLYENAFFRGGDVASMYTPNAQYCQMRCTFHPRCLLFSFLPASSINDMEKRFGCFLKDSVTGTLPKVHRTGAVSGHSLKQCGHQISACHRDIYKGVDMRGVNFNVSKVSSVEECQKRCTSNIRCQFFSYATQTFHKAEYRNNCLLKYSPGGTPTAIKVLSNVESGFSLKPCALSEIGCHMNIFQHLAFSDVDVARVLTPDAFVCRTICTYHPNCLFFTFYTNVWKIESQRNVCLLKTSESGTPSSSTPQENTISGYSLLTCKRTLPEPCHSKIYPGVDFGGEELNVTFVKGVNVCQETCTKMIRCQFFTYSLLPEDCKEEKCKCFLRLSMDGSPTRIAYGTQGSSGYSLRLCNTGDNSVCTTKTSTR
Sequence of Plasma kallikrein (P03952 391-638 limits assumed): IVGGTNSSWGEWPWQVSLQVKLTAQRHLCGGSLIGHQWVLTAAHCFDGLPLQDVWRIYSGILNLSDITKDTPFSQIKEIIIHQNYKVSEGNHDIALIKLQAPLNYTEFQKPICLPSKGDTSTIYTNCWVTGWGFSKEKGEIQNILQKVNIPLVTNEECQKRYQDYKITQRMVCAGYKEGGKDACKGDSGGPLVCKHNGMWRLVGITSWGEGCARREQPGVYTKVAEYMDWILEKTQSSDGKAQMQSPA
In short: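 Human plasma kallikrein (112 pM final) was assayed at room temperature in Tris·HCl 50 mM pH 8.0 with NaCl 154 mM. Mes-DArg-Pro-Arg-AMC served as substrate (KM 39 μM). Fluorescence was read at ex 355 / em 460 nm, with reactions started by enzyme.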

[3] = target: Coagulation factor X (Homo sapiens, UniProt P00742); assay: Inhibition of human f10a using Mes-DArg-Pro-Arg-AMC as substrate by Dixon plot analysis
Sequence of Coagulation factor X (P00742 41-179 limits assumed): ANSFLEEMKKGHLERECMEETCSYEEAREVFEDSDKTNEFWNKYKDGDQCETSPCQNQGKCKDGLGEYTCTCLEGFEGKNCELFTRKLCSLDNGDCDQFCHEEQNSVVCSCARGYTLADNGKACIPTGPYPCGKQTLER
Sequence of Coagulation factor X (P00742 235-488 limits assumed): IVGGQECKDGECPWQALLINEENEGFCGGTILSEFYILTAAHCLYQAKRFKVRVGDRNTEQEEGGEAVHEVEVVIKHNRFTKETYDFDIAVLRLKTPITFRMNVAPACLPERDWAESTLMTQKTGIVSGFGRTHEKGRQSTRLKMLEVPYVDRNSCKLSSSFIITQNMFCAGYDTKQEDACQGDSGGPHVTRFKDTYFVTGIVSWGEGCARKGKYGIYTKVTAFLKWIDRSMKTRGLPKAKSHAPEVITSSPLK
In short: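 Human factor Xa, 97 pM in assay, in 50 mM Tris·HCl pH 8.0 with 154 mM NaCl at room temperature. Fluorogenic substrate Mes-DArg-Pro-Arg-AMC (KM 28 μM), read at ex 355 / em 460 nm after starting with enzyme. Ki was taken from Dixon plots and averaged over at least two measurements.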

[4] = target: Prothrombin (Bos taurus, UniProt P00735); assay: Inhibition of bovine thrombin using Tos-Gly-Pro-Arg-AMC as substrate by Dixon plot analysis
In short: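 Bovine thrombin at 31 pM in assay, KM 5.4 μM for the substrate. Run at room temperature in 50 mM Tris·HCl pH 8.0 with 154 mM NaCl. Fluorescence read at ex 355 / em 460 nm, reaction started by enzyme addition. Ki from Dixon plots, average of at least two measurements.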

[5] = target: Vitamin K-dependent protein C (Homo sapiens, UniProt P04070); assay: Inhibition of human activated Protein C using Mes-DArg-Pro-Arg-AMC as substrate by Dixon plot analysis
Sequence of Vitamin K-dependent protein C (P04070 43-197 limits assumed): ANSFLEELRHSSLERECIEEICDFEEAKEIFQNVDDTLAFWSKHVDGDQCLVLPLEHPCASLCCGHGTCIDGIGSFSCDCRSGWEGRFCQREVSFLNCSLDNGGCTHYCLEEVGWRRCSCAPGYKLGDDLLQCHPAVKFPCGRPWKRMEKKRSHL
Sequence of Vitamin K-dependent protein C (P04070 212-461 limits assumed): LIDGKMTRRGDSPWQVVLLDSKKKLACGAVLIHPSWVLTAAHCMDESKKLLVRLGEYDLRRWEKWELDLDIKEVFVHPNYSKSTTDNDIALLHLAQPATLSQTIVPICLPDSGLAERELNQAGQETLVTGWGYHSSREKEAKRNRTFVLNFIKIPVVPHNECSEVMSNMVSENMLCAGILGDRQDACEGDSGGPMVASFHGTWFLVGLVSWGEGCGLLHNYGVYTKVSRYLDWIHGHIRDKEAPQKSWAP
In short: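 Human aPC, 293 pM final. Run at room temperature in 50 mM Tris·HCl pH 8.0 with 154 mM NaCl. Substrate Mes-DArg-Pro-Arg-AMC, KM 26 μM. Fluorescence was read at ex 355 / em 460 nm, with reaction started by enzyme. Ki came from Dixon plots, mean of at least two measurements.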

[6] = target: Trypsin (Sus scrofa, UniProt P00761); assay: Inhibition of porcine trypsin using Mes-DArg-Gly-Arg-AMC as substrate by Dixon plot analysis
Sequence of Trypsin (P00761 whole entry): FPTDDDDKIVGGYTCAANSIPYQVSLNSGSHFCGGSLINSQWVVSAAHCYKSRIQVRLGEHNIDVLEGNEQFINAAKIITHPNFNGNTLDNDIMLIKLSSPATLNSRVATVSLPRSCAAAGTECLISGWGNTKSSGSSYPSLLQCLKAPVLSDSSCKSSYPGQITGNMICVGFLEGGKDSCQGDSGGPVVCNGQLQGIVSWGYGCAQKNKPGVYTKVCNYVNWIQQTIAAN
In short: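 Porcine trypsin, 30 pM final, with substrate Mes-DArg-Gly-Arg-AMC (KM 8.3 μM). Buffer was 50 mM Tris·HCl pH 8.0 containing 154 mM NaCl, at room temperature. Reaction was started by enzyme and fluorescence read at ex 355 / em 460 nm. Ki was obtained from Dixon plots, mean of at least two measurements.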

[7] = target: T1, Plasminogen; assay: Binding affinity to human plasmin assessed as slow binding constant in presence of Mes-DArg-Phe-Arg-AMC after 20 mins by Dixon plot analysis
Target sequence in this assay (P00747 97-580 limits assumed): as the sequence (P00747 97-580 limits assumed) above
Target sequence in this assay (P00747 581-810 limits assumed): as the sequence (P00747 581-810 limits assumed) above

[8] = test system: Plasma; assay: Antifibrinolytic activity in human plasma assessed as inhibition of tPA-induced plasmin formation after 40 mins; assay type: functional, cell-free
In short: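 Citrated human plasma at 37 °C with CaCl2 (12.5 mM in assay), tissue factor (stock 1/500 in assay) and tPA (12.3 nM in assay). Inhibitor dilutions, from 10 mM DMSO stocks diluted in 0.9% NaCl, were preincubated 5 min at 37 °C with these reagents, then started with prewarmed plasma. OD405 was read over 40 min.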

[9] = target: T1, Plasminogen; assay: Inhibition of human plasmin
Target sequence in this assay (P00747 whole entry, looked up): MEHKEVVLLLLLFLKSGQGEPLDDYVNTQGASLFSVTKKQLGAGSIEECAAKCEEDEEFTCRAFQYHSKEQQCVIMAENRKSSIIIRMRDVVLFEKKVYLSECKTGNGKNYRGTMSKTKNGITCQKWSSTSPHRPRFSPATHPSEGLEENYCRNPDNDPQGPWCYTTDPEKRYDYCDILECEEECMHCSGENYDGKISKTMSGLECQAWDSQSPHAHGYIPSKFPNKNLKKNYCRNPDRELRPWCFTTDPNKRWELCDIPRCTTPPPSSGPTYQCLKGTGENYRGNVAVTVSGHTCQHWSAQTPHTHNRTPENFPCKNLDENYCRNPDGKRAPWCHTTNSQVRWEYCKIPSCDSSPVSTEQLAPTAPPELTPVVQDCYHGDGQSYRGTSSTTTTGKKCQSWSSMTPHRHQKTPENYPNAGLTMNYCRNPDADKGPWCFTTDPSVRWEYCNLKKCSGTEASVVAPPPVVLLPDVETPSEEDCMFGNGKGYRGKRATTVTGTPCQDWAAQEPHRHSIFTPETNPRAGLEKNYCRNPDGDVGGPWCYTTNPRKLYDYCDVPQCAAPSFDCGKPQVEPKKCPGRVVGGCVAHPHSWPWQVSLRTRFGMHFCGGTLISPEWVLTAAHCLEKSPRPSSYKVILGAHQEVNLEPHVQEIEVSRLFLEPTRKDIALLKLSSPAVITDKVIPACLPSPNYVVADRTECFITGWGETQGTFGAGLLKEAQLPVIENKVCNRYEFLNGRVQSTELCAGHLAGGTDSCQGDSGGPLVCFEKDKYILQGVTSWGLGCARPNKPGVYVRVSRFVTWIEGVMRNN

[10] = test system: Plasma; assay: Inhibition of TF/Ca2+-induced clotting in human plasma at 10 to 200 nM after 40 mins; assay type: cell-free; settings: 0.2 µM
In short: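 Clotting was triggered in citrated human plasma at 37 °C by tissue factor (stock 1/500 in assay) plus CaCl2 (12.5 mM in assay), with tPA 12.3 nM present. Inhibitor was tested at 10–200 nM after 5 min preincubation of reagents at 37 °C. Clot formation was followed as the rapid initial OD405 rise to a plateau, read over 40 min.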

[11] = test system: Plasma; assay: Potency index, ratio of aprotinin IC50 to compound IC50 for inhibition of tPA-induced plasmin formation in human plasma; assay type: functional

Ki [1] | Ki [2] | Ki [3] | Ki [4] | Ki [5] | Ki [6] | Ki [7] | IC50 [8] | Ki [9] | Structure (SMILES) | Activity [10] | Ratio IC50 [11]
 |  |  |  | 96.5 µM |  |  |  |  | N=C(N)c1ccc(CNC(=O)[C@@H]2Cc3ccc(cc3)NC(=O)CCN3CCN(CCC(=O)Nc4ccc(cc4)C[C@@H](NC(=O)Cc4ccccc4)C(=O)N2)CC3)cc1 |  | 
 |  |  |  | 46.5 µM | 103 nM |  |  |  | N=C(N)c1ccc(CNC(=O)[C@@H]2Cc3ccc(cc3)NC(=O)CCN3CCN(CCC(=O)Nc4ccc(cc4)C[C@@H](NC(=O)OCc4ccccc4)C(=O)N2)CC3)cc1 |  | 
81.3 nM | 7.27 µM | 202 µM | 72.2 µM | 212 µM |  |  |  |  | N=C(N)c1ccc(CNC(=O)[C@@H]2Cc3ccc(cc3)NC(=O)CN3CCN(CC3)CC(=O)Nc3ccc(cc3)C[C@@H](NC(=O)Cc3ccccc3)C(=O)N2)cc1 |  | 
 |  |  |  |  |  |  |  | 24 µM | CC(C)(C)OC[C@@H](NS(=O)(=O)c1ccccc1)C(=O)NCC(=O)NCc1ccc(C(=N)N)cc1 |  | 
0.51 nM | 0.54 µM | > 15 µM | 20.7 µM | > 30 µM | 501 nM |  |  |  | N=C(N)c1ccc(CNC(=O)[C@@H]2Cc3ccc(cc3)NC(=O)CN3CCN(CC3)CC(=O)Nc3ccc(cc3)C[C@@H](NS(=O)(=O)c3ccccc3)C(=O)N2)cc1 |  | 
61.1 nM | 8.25 µM | 20.6 µM | 8.79 µM | 42 µM | 1430 nM |  |  |  | N=C(N)c1ccc(CNC(=O)[C@@H]2Cc3ccc(cc3)NC(=O)CN3CCN(CC3)CC(=O)Nc3ccc(cc3)C[C@@H](NC(=O)CCc3ccccc3)C(=O)N2)cc1 |  | 
 |  |  |  |  |  |  |  | 7.7 µM | CC(C)(C)OC[C@@H](NS(=O)(=O)Cc1ccccc1)C(=O)NCC(=O)NCc1ccc(C(=N)N)cc1 |  | 
0.45 nM | 0.701 µM | 34.4 µM | 14.1 µM | 4.28 µM | 13.7 nM |  |  |  | CCCCS(=O)(=O)N[C@@H]1Cc2ccc(cc2)NC(=O)CCN2CCN(CCC(=O)Nc3ccc(cc3)C[C@@H](C(=O)NCc3ccc(C(=N)N)cc3)NC1=O)CC2 |  | 

Continued, compound first:

Structure (SMILES) | Ki [1] | Ki [2] | Ki [3] | Ki [4] | Ki [5] | Ki [6] | Ki [7] | IC50 [8] | Ki [9] | Activity [10] | Ratio IC50 [11]
N=C(N)c1ccc(CNC(=O)[C@@H]2Cc3ccc(cc3)NC(=O)CCN3CCN(CCC(=O)Nc4ccc(cc4)C[C@@H](NC=O)C(=O)N2)CC3)cc1 | 2.69 nM | 3.87 µM | > 100 µM | > 100 µM | 62.9 µM | 561 nM |  |  |  |  | 
COC(=O)N[C@@H]1Cc2ccc(cc2)NC(=O)CCN2CCN(CCC(=O)Nc3ccc(cc3)C[C@@H](C(=O)NCc3ccc(C(=N)N)cc3)NC1=O)CC2 | 0.77 nM | 7.25 µM | 50.7 µM | 15.3 µM | 51.5 µM | 109 nM | 0.85 nM |  |  |  | 
N=C(N)c1ccc(CNC(=O)[C@@H]2Cc3ccc(cc3)NC(=O)CCN3CCN(CCC(=O)Nc4ccc(cc4)C[C@@H](N)C(=O)N2)CC3)cc1 |  |  |  |  | 106 µM |  |  |  |  |  | 
NCc1ccc(CNC(=O)[C@@H]2Cc3ccc(cc3)NC(=O)CCN3CCN(CCC(=O)Nc4ccc(cc4)C[C@@H](NS(=O)(=O)NC4CCCCC4)C(=O)N2)CC3)cc1 | 0.52 nM | 43.2 µM | > 100 µM | 7.13 µM | > 100 µM | 351 nM | 0.43 nM | 100 nM |  |  | 
NCc1ccc(CNC(=O)[C@@H]2Cc3ccc(cc3)NC(=O)CCN3CCN(CCC(=O)Nc4ccc(cc4)C[C@@H](NS(=O)(=O)c4ccccc4)C(=O)N2)CC3)cc1.O=C(O)C(F)(F)F.O=C(O)C(F)(F)F.O=C(O)C(F)(F)F | 0.56 nM | 48.7 µM | > 100 µM | 36.9 µM | > 100 µM | 1540 nM | 0.54 nM | 81 nM |  | Non-Toxic | 3
NCCCCNC(=O)[C@@H]1Cc2ccc(cc2)NC(=O)CCN2CCN(CCC(=O)Nc3ccc(cc3)C[C@@H](NS(=O)(=O)NC3CCCCC3)C(=O)N1)CC2 | 50.6 nM | 64.4 µM | 39.5 µM | 21.9 µM | 85.9 µM | 6200 nM |  |  |  |  | 
